According to ChEMBL document CHEMBL1765049, “Inhibitory properties of 2-substituent-1H-benzimidazole-4-carboxamide derivatives against enteroviruses” (Bioorg Med Chem, 2011):

tested on: not listed separately; assay: Cytotoxicity against african green monkey Vero cells; type: cell-based; conditions: chlorocebus sabaeus, Vero cells; read-out: TC50 (the source's name)
Summary of the method: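 TC50 is the compound concentration killing 50% of Vero cells (inhibiting cell growth by 50%). Compounds were dissolved in DMSO and diluted in medium, then added to seeded Vero cells. Cell wells were examined when cytopathic effect in virus-infected control wells exceeded grade 4.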

SMILES	CC50 [µM]
C[C@@H](NC(=O)c1cccc2[nH]c(-c3ccc([N+](=O)[O-])o3)nc12)[C@H](O)c1ccc(Cl)cc1	48.6
COc1ccc(-c2nc3c(C(=O)Nc4cnccn4)cccc3[nH]2)cc1OC	98.8
COc1ccc(-c2nc3c(C(=O)Nc4ncccc4O)cccc3[nH]2)cc1OC	164
Cc1csc(NC(=O)c2cccc3[nH]c(-c4cccnc4)nc23)n1	111
O=C(N[C@H](CO)[C@H](O)c1ccc([N+](=O)[O-])cc1)c1cccc2[nH]c(-c3ccco3)nc12	152
COc1ccc(-c2nc3c(C(=O)Nc4cnc(Cl)cn4)cccc3[nH]2)c(OC)c1OC	65.2
COc1ccc(-c2nc3c(C(=O)NCCCO)cccc3[nH]2)cc1OC	46
C[C@@H](NC(=O)c1cccc2[nH]c(-c3ccco3)nc12)[C@H](O)c1ccc(Cl)cc1	162
O=C(Nc1ccccc1F)c1cccc2[nH]c(-c3ccco3)nc12	25
COc1ccc(-c2nc3c(C(=O)Nc4ccccc4F)cccc3[nH]2)cc1OC	24.5
Cc1csc(NC(=O)c2cccc3[nH]c(-c4ccccn4)nc23)n1	17.7
O=C(Nc1ccccc1)c1cccc2[nH]c(-c3ccccn3)nc12	17.9
COc1ccc(-c2nc3c(C(=O)N[C@H](CO)[C@H](O)c4ccc([N+](=O)[O-])cc4)cccc3[nH]2)c(OC)c1OC	9.85
COc1ccc(-c2nc3c(C(=O)Nc4ccccc4F)cccc3[nH]2)c(OC)c1OC	37.8
Cc1csc(NC(=O)c2cccc3[nH]c(-c4ccncc4)nc23)n1	111
COc1ccc(-c2nc3c(C(=O)Nc4nc(C#N)c(C#N)[nH]4)cccc3[nH]2)cc1OC	43.1
O=C(N[C@H](CO)[C@H](O)c1ccc([N+](=O)[O-])cc1)c1cccc2[nH]c(-c3ccncc3)nc12	123
NC(=O)c1ncn([C@@H]2O[C@H](CO)[C@@H](O)[C@H]2O)n1 [RIBAVIRIN]	8190
COc1ccc(-c2nc3c(C(=O)Nc4c[nH]cn4)cccc3[nH]2)cc1OC	306
COc1ccc(-c2nc3c(C(=O)N[C@H](CO)[C@H](O)c4ccc([N+](=O)[O-])cc4)cccc3[nH]2)cc1OC	14.5
COc1ccc(-c2nc3c(C(=O)Nc4cnc(Cl)cn4)cccc3[nH]2)cc1OC	78.3

tested on: Enterovirus A71; assay: Antiviral activity against Human enterovirus 71 infected in african green monkey Vero cells assessed as inhibition of viral growth after 24 hrs by Reed-Muench method; type: functional, organism-based; conditions: Enterovirus A
Summary of the method: (§1)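 Vero cells were seeded and after 24 h exposed to virus for 2 h. Compounds were then added after being dissolved in DMSO and diluted in culture medium. Cell-control and virus-control wells were run alongside. Cytopathic effect was scored once the virus wells exceeded grade 4. The 50% inhibitory concentration of virus growth was calculated by the Reed–Muench method.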

SMILES	IC50 [µM]
COc1ccc(-c2nc3c(C(=O)Nc4cnc(Cl)cn4)cccc3[nH]2)c(OC)c1OC	16.9
COc1ccc(-c2nc3c(C(=O)NCCCO)cccc3[nH]2)cc1OC	20.9
COc1ccc(-c2nc3c(C(=O)N[C@H](CO)[C@H](O)c4ccc([N+](=O)[O-])cc4)cccc3[nH]2)c(OC)c1OC	3.68
NC(=O)c1ncn([C@@H]2O[C@H](CO)[C@@H](O)[C@H]2O)n1 [RIBAVIRIN]	2340
COc1ccc(-c2nc3c(C(=O)Nc4cnc(Cl)cn4)cccc3[nH]2)cc1OC	18.1

tested on: Coxsackievirus B3; assay: Antiviral activity against Coxsackievirus B3 infected in african green monkey Vero cells assessed as inhibition of viral growth after 24 hrs by Reed-Muench method; type: functional, organism-based; conditions: Enterovirus B; summary of the method: as §1

SMILES	IC50 [µM]
C[C@@H](NC(=O)c1cccc2[nH]c(-c3ccc([N+](=O)[O-])o3)nc12)[C@H](O)c1ccc(Cl)cc1	16.2
Cc1csc(NC(=O)c2cccc3[nH]c(-c4cccnc4)nc23)n1	16.2
O=C(N[C@H](CO)[C@H](O)c1ccc([N+](=O)[O-])cc1)c1cccc2[nH]c(-c3ccco3)nc12	37.7
COc1ccc(-c2nc3c(C(=O)Nc4cnc(Cl)cn4)cccc3[nH]2)c(OC)c1OC	17.4
COc1ccc(-c2nc3c(C(=O)NCCCO)cccc3[nH]2)cc1OC	17.2
C[C@@H](NC(=O)c1cccc2[nH]c(-c3ccco3)nc12)[C@H](O)c1ccc(Cl)cc1	13.4
O=C(Nc1ccccc1F)c1cccc2[nH]c(-c3ccco3)nc12	3.3
COc1ccc(-c2nc3c(C(=O)Nc4ccccc4F)cccc3[nH]2)cc1OC	3.5
Cc1csc(NC(=O)c2cccc3[nH]c(-c4ccccn4)nc23)n1	1.76
O=C(Nc1ccccc1)c1cccc2[nH]c(-c3ccccn3)nc12	0.459
COc1ccc(-c2nc3c(C(=O)N[C@H](CO)[C@H](O)c4ccc([N+](=O)[O-])cc4)cccc3[nH]2)c(OC)c1OC	4.73
COc1ccc(-c2nc3c(C(=O)Nc4ccccc4F)cccc3[nH]2)c(OC)c1OC	9.8
Cc1csc(NC(=O)c2cccc3[nH]c(-c4ccncc4)nc23)n1	21.3
O=C(N[C@H](CO)[C@H](O)c1ccc([N+](=O)[O-])cc1)c1cccc2[nH]c(-c3ccncc3)nc12	30.2
NC(=O)c1ncn([C@@H]2O[C@H](CO)[C@@H](O)[C@H]2O)n1 [RIBAVIRIN]	1690
COc1ccc(-c2nc3c(C(=O)Nc4cnc(Cl)cn4)cccc3[nH]2)cc1OC	18.4

tested on: not listed separately; assay: Selectivity index, ratio of TC50 for african green monkey Vero cells to IC50 for Coxsackievirus B3; type: toxicity, cell-based; conditions: read-out: Selectivity Index
Summary of the method: (§2)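 Selectivity index is calculated as TC50 in Vero cells divided by the antiviral IC50 against the named enterovirus. Both values come from the same Vero cytopathic-effect assay, with compounds dissolved in DMSO and diluted in medium.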

SMILES	selectivity ratio
C[C@@H](NC(=O)c1cccc2[nH]c(-c3ccc([N+](=O)[O-])o3)nc12)[C@H](O)c1ccc(Cl)cc1	3
Cc1csc(NC(=O)c2cccc3[nH]c(-c4cccnc4)nc23)n1	6.8
O=C(N[C@H](CO)[C@H](O)c1ccc([N+](=O)[O-])cc1)c1cccc2[nH]c(-c3ccco3)nc12	4
COc1ccc(-c2nc3c(C(=O)Nc4cnc(Cl)cn4)cccc3[nH]2)c(OC)c1OC	3.8
COc1ccc(-c2nc3c(C(=O)NCCCO)cccc3[nH]2)cc1OC	2.7
C[C@@H](NC(=O)c1cccc2[nH]c(-c3ccco3)nc12)[C@H](O)c1ccc(Cl)cc1	12.1
O=C(Nc1ccccc1F)c1cccc2[nH]c(-c3ccco3)nc12	7.5
COc1ccc(-c2nc3c(C(=O)Nc4ccccc4F)cccc3[nH]2)cc1OC	7
Cc1csc(NC(=O)c2cccc3[nH]c(-c4ccccn4)nc23)n1	10
O=C(Nc1ccccc1)c1cccc2[nH]c(-c3ccccn3)nc12	38.9
COc1ccc(-c2nc3c(C(=O)N[C@H](CO)[C@H](O)c4ccc([N+](=O)[O-])cc4)cccc3[nH]2)c(OC)c1OC	2
COc1ccc(-c2nc3c(C(=O)Nc4ccccc4F)cccc3[nH]2)c(OC)c1OC	3.9
Cc1csc(NC(=O)c2cccc3[nH]c(-c4ccncc4)nc23)n1	5.2
O=C(N[C@H](CO)[C@H](O)c1ccc([N+](=O)[O-])cc1)c1cccc2[nH]c(-c3ccncc3)nc12	4.1
COc1ccc(-c2nc3c(C(=O)Nc4cnc(Cl)cn4)cccc3[nH]2)cc1OC	4.3

tested on: not listed separately; assay: Selectivity index, ratio of TC50 for african green monkey Vero cells to IC50 for Coxsackievirus B6; type: toxicity, cell-based; conditions: read-out: Selectivity Index; summary of the method: as §2

SMILES	selectivity ratio
COc1ccc(-c2nc3c(C(=O)Nc4cnc(Cl)cn4)cccc3[nH]2)c(OC)c1OC	3.9
COc1ccc(-c2nc3c(C(=O)NCCCO)cccc3[nH]2)cc1OC	3.6
COc1ccc(-c2nc3c(C(=O)N[C@H](CO)[C@H](O)c4ccc([N+](=O)[O-])cc4)cccc3[nH]2)c(OC)c1OC	2.1
COc1ccc(-c2nc3c(C(=O)Nc4cnc(Cl)cn4)cccc3[nH]2)cc1OC	4.3

tested on: not listed separately; assay: Selectivity index, ratio of TC50 for african green monkey Vero cells to IC50 for Human enterovirus 71; type: toxicity, cell-based; conditions: read-out: Selectivity Index; summary of the method: as §2

SMILES	selectivity ratio
COc1ccc(-c2nc3c(C(=O)Nc4cnc(Cl)cn4)cccc3[nH]2)c(OC)c1OC	3.9
COc1ccc(-c2nc3c(C(=O)NCCCO)cccc3[nH]2)cc1OC	2.7
COc1ccc(-c2nc3c(C(=O)N[C@H](CO)[C@H](O)c4ccc([N+](=O)[O-])cc4)cccc3[nH]2)c(OC)c1OC	2.7
COc1ccc(-c2nc3c(C(=O)Nc4cnc(Cl)cn4)cccc3[nH]2)cc1OC	4.3

tested on: Coxsackievirus B6; assay: Antiviral activity against Coxsackievirus B6 infected in african green monkey Vero cells assessed as inhibition of viral growth after 24 hrs by Reed-Muench method; type: functional, organism-based; conditions: Enterovirus B; summary of the method: as §1

SMILES	IC50 [µM]
COc1ccc(-c2nc3c(C(=O)Nc4cnc(Cl)cn4)cccc3[nH]2)c(OC)c1OC	16.9
COc1ccc(-c2nc3c(C(=O)NCCCO)cccc3[nH]2)cc1OC	12.1
COc1ccc(-c2nc3c(C(=O)N[C@H](CO)[C@H](O)c4ccc([N+](=O)[O-])cc4)cccc3[nH]2)c(OC)c1OC	4.73
NC(=O)c1ncn([C@@H]2O[C@H](CO)[C@@H](O)[C@H]2O)n1 [RIBAVIRIN]	910
COc1ccc(-c2nc3c(C(=O)Nc4cnc(Cl)cn4)cccc3[nH]2)cc1OC	18.1

tested on: Coxsackievirus A16; assay: Antiviral activity against Coxsackievirus A16 infected in african green monkey Vero cells assessed as inhibition of viral growth after 24 hrs by Reed-Muench method; type: functional, cell-based; conditions: Enterovirus A, Vero, 24 h; read-out: IC50; summary of the method: as §1

SMILES	IC50 [µM]
COc1ccc(-c2nc3c(C(=O)Nc4cnccn4)cccc3[nH]2)cc1OC	32.9
COc1ccc(-c2nc3c(C(=O)Nc4ncccc4O)cccc3[nH]2)cc1OC	31.7
COc1ccc(-c2nc3c(C(=O)Nc4cnc(Cl)cn4)cccc3[nH]2)c(OC)c1OC	16.9
COc1ccc(-c2nc3c(C(=O)NCCCO)cccc3[nH]2)cc1OC	20.9
COc1ccc(-c2nc3c(C(=O)Nc4ccccc4F)cccc3[nH]2)cc1OC	3.5
COc1ccc(-c2nc3c(C(=O)N[C@H](CO)[C@H](O)c4ccc([N+](=O)[O-])cc4)cccc3[nH]2)c(OC)c1OC	4.73
COc1ccc(-c2nc3c(C(=O)Nc4ccccc4F)cccc3[nH]2)c(OC)c1OC	16.9
COc1ccc(-c2nc3c(C(=O)Nc4nc(C#N)c(C#N)[nH]4)cccc3[nH]2)cc1OC	9.98
NC(=O)c1ncn([C@@H]2O[C@H](CO)[C@@H](O)[C@H]2O)n1 [RIBAVIRIN]	4090
COc1ccc(-c2nc3c(C(=O)Nc4c[nH]cn4)cccc3[nH]2)cc1OC	102
COc1ccc(-c2nc3c(C(=O)N[C@H](CO)[C@H](O)c4ccc([N+](=O)[O-])cc4)cccc3[nH]2)cc1OC	8.37
COc1ccc(-c2nc3c(C(=O)Nc4cnc(Cl)cn4)cccc3[nH]2)cc1OC	18.1

tested on: not listed separately; assay: Selectivity index, ratio of TC50 for african green monkey Vero cells to IC50 for Coxsackievirus A16; type: toxicity, cell-based; conditions: read-out: Selectivity Index; summary of the method: as §2

SMILES	selectivity ratio
COc1ccc(-c2nc3c(C(=O)Nc4cnccn4)cccc3[nH]2)cc1OC	3
COc1ccc(-c2nc3c(C(=O)Nc4ncccc4O)cccc3[nH]2)cc1OC	5.2
COc1ccc(-c2nc3c(C(=O)Nc4cnc(Cl)cn4)cccc3[nH]2)c(OC)c1OC	3.9
COc1ccc(-c2nc3c(C(=O)NCCCO)cccc3[nH]2)cc1OC	2.1
COc1ccc(-c2nc3c(C(=O)Nc4ccccc4F)cccc3[nH]2)cc1OC	7
COc1ccc(-c2nc3c(C(=O)N[C@H](CO)[C@H](O)c4ccc([N+](=O)[O-])cc4)cccc3[nH]2)c(OC)c1OC	2.1
COc1ccc(-c2nc3c(C(=O)Nc4ccccc4F)cccc3[nH]2)c(OC)c1OC	3
COc1ccc(-c2nc3c(C(=O)Nc4nc(C#N)c(C#N)[nH]4)cccc3[nH]2)cc1OC	4.3
COc1ccc(-c2nc3c(C(=O)Nc4c[nH]cn4)cccc3[nH]2)cc1OC	3
COc1ccc(-c2nc3c(C(=O)N[C@H](CO)[C@H](O)c4ccc([N+](=O)[O-])cc4)cccc3[nH]2)cc1OC	1.7
COc1ccc(-c2nc3c(C(=O)Nc4cnc(Cl)cn4)cccc3[nH]2)cc1OC	4.3
